N-glyco inh: blocks N-linked glycosylation in D54 reporter cells | D54 ERlucT glycosylation luciferase reporter, 24 h; percent of 100 nM tunicamycin response | actives 0.23% (n = 360,000) | reporter increase, % at 12.5 µM;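 active = mean luciferase reporter signal, scaled so untreated is 0 and the glycosylation-blocking control 100, at or above a set limit in every replicate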;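 also: luciferase carries N-glycosylation sites so blocking glycosylation raises the light; 0% = median of neutral control wells and 100% = median of 100 nM tunicamycin wells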
Vif imaging: inhibitors of HIV Vif; HEK293T cells, Vif self-association by quenched fluorescence, imaging, 24 h; inhibition, % at 7.49 µM; actives 0.35% (n = 340,000); AID 602346; in the data active = inhibition above about 50%, passing the limit was not always enough
aDG glyco act: increases alpha dystroglycan glycosylation. activation, % at 10 µM. Pro5-aDG cells, alpha-DG glycosylation AlphaScreen (IIH6); 0% Pro5, 100% B10-LARGE cell signal. AID 624168. actives 0.22% (n = 360,000);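 active = activation of at least 8% versus controls, or a plate z-score of at least 8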;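 also: Pro5 are CHO cells carrying HIG-tagged alpha-DG that lacks glycosylation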
MsrA act: activates bovine MsrA enzyme | AID 602163 | actives 0.3% (n = 360,000) | activation, % at 10.6 µM | purified bovine MsrA, absorbance read-out; in the data active = activation above about 7.5%;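 also: 0% = vehicle and 100% = reference activator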
MsrA inh: bovine MsrA inhibition; purified bovine MsrA, absorbance read-out; inhibition, % at 15.5 µM; actives 0.75% (n = 360,000); AID 651718; in the data active = inhibition above about 4.5%;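 also: 0% = vehicle wells with enzyme and 100% = reference inhibitor wells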
UCH37 DUB inh: inhibitors of human deubiquitinating enzyme UCH37. purified proteasome/UCH37, Ub-AMC cleavage fluorescence. Q9Y5K5. inhibition, % (no concentration beside the values). actives 0.33% (n = 330,000). AID 588478;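 active = mean inhibition over replicate wells above about 20%, limit read from the data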;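 also: 0% = compound-free wells with enzyme and 100% = wells lacking proteasome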
Target sequence (Q9Y5K5 whole entry, looked up): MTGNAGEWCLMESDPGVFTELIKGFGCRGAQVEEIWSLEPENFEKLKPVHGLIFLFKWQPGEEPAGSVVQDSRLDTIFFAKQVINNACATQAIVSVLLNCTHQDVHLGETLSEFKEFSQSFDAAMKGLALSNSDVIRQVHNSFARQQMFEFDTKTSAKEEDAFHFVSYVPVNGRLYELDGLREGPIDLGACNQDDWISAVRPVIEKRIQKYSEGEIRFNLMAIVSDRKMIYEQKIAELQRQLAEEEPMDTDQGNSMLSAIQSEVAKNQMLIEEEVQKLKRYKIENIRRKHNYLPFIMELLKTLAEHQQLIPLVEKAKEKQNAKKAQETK
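Schedule: 30 min plus 25 min, room temperature / Material: human UCH37 within purified proteasomes / Technique: AMC fluorescence intensity at 355/460 nm / Buffer or medium: pH 7.4 Tris-HCl (50 mM) with ovalbumin, ATP-MgCl2, DTT / Controls: wells without proteasome as full block, compound-free enzyme plus substrate as uninhibited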
* hit, by the source's call. Only some compounds are listed: those with a hit (about 1.9% of all), similar ones and a draw of the others.

For CCOC(=O)Nc1ccc2c(COC(=O)C(NS(=O)(=O)c3ccc(Cl)cc3)C(C)O)cc(=O)oc2c1 (stereo unspecified) the results were N-glyco inh -1, Vif imaging -8, aDG glyco act 0, MsrA act -3, MsrA inh 4.6* and UCH37 DUB inh inactive.
Screening COc1ccc(C2CC2C(=NO)c2ccccn2)cc1 (stereo unspecified) returned UCH37 DUB inh 4.
For CC(=NNC(=O)C1CC1c1ccccc1)c1cccc([N+](=O)[O-])c1 (stereo unspecified) the results were UCH37 DUB inh -3.
For COc1cccc(-c2sc3ccc(OC)cc3c2-c2ccc(OCCN(C)C)cc2)c1 the results were N-glyco inh -11, Vif imaging 9, aDG glyco act 8.6*, MsrA act -2 and MsrA inh -1.
Screening COc1cc(-c2noc(C)c2/C=C/c2ccc(N)cc2)cc(OC)c1OC returned N-glyco inh 43*, Vif imaging 15, aDG glyco act 0, MsrA act -2, MsrA inh 1 and UCH37 DUB inh 2.
CCc1ccc(CCC(=O)Nc2nnc(C)s2)o1 was read as N-glyco inh -3, Vif imaging 55*, aDG glyco act 0, MsrA act -2, MsrA inh 0 and UCH37 DUB inh 1.
`Nc1ccccc1SCC(=O)Nc1ccc(N2CCOCC2)cc1` gave N-glyco inh 5, Vif imaging 57*, aDG glyco act 0, MsrA act 0, MsrA inh -1 and UCH37 DUB inh -1.
Screening COC(=O)c1ccc(C(=O)OC)c(NC(=O)COC(=O)C23CC4CC(CC(O)(C4)C2)C3)c1 returned N-glyco inh 1, Vif imaging 52*, aDG glyco act 0, MsrA act -3, MsrA inh 2 and UCH37 DUB inh -4.
`CCOc1ccc(-c2nnc(SCC(=O)Nc3ccc4c(c3)c3ccccc3n4CC)n2N)cc1` gave N-glyco inh 73*, Vif imaging 37, aDG glyco act 0, MsrA act -11, MsrA inh 1 and UCH37 DUB inh -15.
COc1ccc(C(=O)/C=C/Nc2cccc(C)n2)cc1OC was read as N-glyco inh -5, Vif imaging 60*, aDG glyco act 0, MsrA act 4, MsrA inh 1 and UCH37 DUB inh -10.
Screening N#CC1=C(N)NC(SCc2ccccc2)=C(C#N)C12CCCC2 returned N-glyco inh 1, Vif imaging -2, aDG glyco act 0, MsrA act -3, MsrA inh 0 and UCH37 DUB inh 21*.
For NC(CSc1nc(-c2ccccc2)c(-c2ccccc2)o1)=NO the results were UCH37 DUB inh 0.
`CCc1ccc2[nH]c(=O)c(C(c3nnnn3CCOC)N3CCN(c4ccc(F)cc4)CC3)cc2c1` (stereo unspecified) gave N-glyco inh 1, Vif imaging 2, aDG glyco act 0, MsrA act -5, MsrA inh 1 and UCH37 DUB inh -1.
`COc1ccccc1N(CC(=O)NCC1CCCO1)C(=O)CCC(=O)Nc1nccs1` (stereo unspecified) gave N-glyco inh 0, aDG glyco act 0, MsrA act -2, MsrA inh 0 and UCH37 DUB inh 5.
For CC(=O)Nc1ccc(C=NNc2nc3ccccc3s2)cc1 the results were UCH37 DUB inh 0.
Cc1ccc(C(=O)NN=Cc2ccc[nH]2)cn1 was read as UCH37 DUB inh 13.
Screening Cc1nc(-c2ccc(S(=O)(=O)N3CCN(c4ccccc4)CC3)cc2)co1 returned N-glyco inh 0, Vif imaging -7, aDG glyco act 0, MsrA act -5, MsrA inh 1 and UCH37 DUB inh 1.
`O=c1[nH]c(CSc2ncnc3sc(-c4ccccc4)cc23)nc2ccccc12` gave N-glyco inh 33*, Vif imaging -1, aDG glyco act 0, MsrA act -3, MsrA inh -1 and UCH37 DUB inh -4.
Screening Cc1occc1C(=O)NN=CC1=C(N2CCOCC2)/C(=C\c2ccc(Cl)cc2)CC1 returned UCH37 DUB inh -8.
CC1=C(C(=O)OCc2ccccc2)C(c2ccccc2Cl)NC(=O)N1CCCCCC(=O)O (stereo unspecified) was read as N-glyco inh 1, Vif imaging -8, aDG glyco act 0, MsrA act -1, MsrA inh 0 and UCH37 DUB inh 7.
Cc1ccc(-n2c(SCC(=O)O)nc3c(sc(=S)n3-c3ccc(C)c(C)c3)c2=O)cc1 was read as N-glyco inh 1, Vif imaging -1, aDG glyco act 0, MsrA act -3, MsrA inh 3 and UCH37 DUB inh 11.
Screening O=C(CSc1nnc(-c2ccncc2)s1)Nc1ccc(Cl)c(C(=O)O)c1 returned N-glyco inh 1, Vif imaging 54*, aDG glyco act 0, MsrA act 5, MsrA inh 1 and UCH37 DUB inh 3.
Cc1cc(S(=O)(=O)N2CCOCC2)ccc1OCC(=O)NCCN1CCOCC1 was read as N-glyco inh 0, Vif imaging 71*, aDG glyco act 0, MsrA act 0, MsrA inh 1 and UCH37 DUB inh 0.
`O=C(N/C(=C/c1ccc(Cl)cc1)c1nc2ccccc2[nH]1)c1ccco1` gave N-glyco inh 3, Vif imaging 6, aDG glyco act 0, MsrA act -7, MsrA inh 4 and UCH37 DUB inh -64.
C=CCON=C(C)c1c(O)c(CC)c(-c2ccccc2)n(-c2ccccc2)c1=O was read as UCH37 DUB inh -1.
`Fc1ccc(-c2n[nH]c(=S)c3ccccc23)cc1` gave N-glyco inh -4, Vif imaging 52*, aDG glyco act 0, MsrA act -4, MsrA inh 1 and UCH37 DUB inh 4.
For NC(=O)CN1C(=O)C(=c2sc3nc(=O)c(Cc4ccccc4)nn3c2=O)c2ccccc21 the results were UCH37 DUB inh 5.
`CN(C)S(=O)(=O)c1ccc(N2CCCC2)c(C(=O)Nc2ccccc2)c1` gave N-glyco inh 46*, Vif imaging 10, aDG glyco act 0, MsrA act -2, MsrA inh 2 and UCH37 DUB inh 4.
Screening CN1CCN(N=Cc2c3ccccc3c(Cl)c3ccccc23)CC1 returned UCH37 DUB inh 2.
Fc1c(F)c(C(F)(F)F)c(F)c(F)c1NN=Cc1cccs1 was read as UCH37 DUB inh 5.
O=[N+]([O-])c1ccc(C=NNc2nc(N3CCCCC3)nc(N3CCCCC3)n2)o1 was read as UCH37 DUB inh 2.
`Cc1cc(-c2ccccc2)nc(NN=Cc2ccc(O)cc2)n1` gave UCH37 DUB inh 6.
